In general, IC50 refers to the concentration at which inhibition is half-maximal. For orientation: inhibition means how much of the control response was suppressed.

This note sets out measurements from ChEMBL document CHEMBL3112476, “Inhibition of IκB kinase-β and IκB kinase-α by heterocyclic adamantyl arotinoids” (Bioorg Med Chem, 2014).

Experiment [1] has as its target T1, Retinoic acid receptor alpha (Homo sapiens) (UniProt P10276).
T1 sequence (whole entry): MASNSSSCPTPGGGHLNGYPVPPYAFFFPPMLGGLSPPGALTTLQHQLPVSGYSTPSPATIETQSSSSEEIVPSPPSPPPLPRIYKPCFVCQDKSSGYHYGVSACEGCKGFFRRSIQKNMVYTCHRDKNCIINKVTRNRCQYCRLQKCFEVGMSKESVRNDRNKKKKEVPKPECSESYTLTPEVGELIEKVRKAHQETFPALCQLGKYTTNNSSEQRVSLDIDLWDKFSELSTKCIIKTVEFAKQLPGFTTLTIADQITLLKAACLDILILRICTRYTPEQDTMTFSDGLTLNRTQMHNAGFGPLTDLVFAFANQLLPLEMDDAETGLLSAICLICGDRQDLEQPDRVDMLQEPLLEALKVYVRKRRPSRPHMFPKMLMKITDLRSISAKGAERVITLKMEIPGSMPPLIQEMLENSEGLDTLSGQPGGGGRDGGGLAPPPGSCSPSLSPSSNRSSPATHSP
Nature of the experiment: Agonist activity at Gal4-fused RARalpha (unknown origin) transfected in HEK293 cells assessed as induction of transcriptional activity at 4 uM after 6 hrs by luciferase/beta-galactosidase reporter gene assay relative to control. The experiment is classed as cell-based. Summed up: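 Gal4-RARα or Gal4-RXRα (10 ng) plus 2 ng β-galactosidase vector, calcium phosphate transfection into HEK-293 cells carrying a 5×UAS luciferase reporter. After 16 h, cells were washed and given 5% charcoal-treated FBS medium, then rested 2 h. Stimulation was with 4 µM compound or 0.1% DMSO; controls were 1 µM atRA (RARα) or 1 µM CD3254 (RXRα). Harvest was at 6 h (RARα) or 24 h (RXRα). Luciferase/β-gal ratio was expressed as fold over unstimulated cells. Data: 2 experiments, triplicate.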
(A reporter such as luciferase makes a cellular process visible.)

Experiment [2] deals with T2, Retinoic acid receptor alpha (Homo sapiens, UniProt P10276).
T2 sequence (P10276 whole entry): T1 sequence (whole entry)
Description: Inverse agonist activity at RARalpha (unknown origin).

Experiment [3] has as its target T1, Retinoic acid receptor alpha (Homo sapiens). Nature of the experiment: Antagonist activity at Gal4-fused RARalpha (unknown origin) transfected in HEK293 cells assessed as ATRA-induced transcriptional activity at 4 uM by luciferase/beta-galactosidase reporter gene assay relative to ATRA-treated control. Type of experiment: cell-based. The arrangement: scale not given: the % may be the effect or the level left. Put shortly: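 Same Gal4-RARα HEK-293 UAS-luciferase system, stimulated with 0.1 µM atRA alone or with 4 µM compound (40-fold molar excess); 1 µM UVI2024 served as control antagonist. Background-subtracted luciferase was normalized to β-galactosidase and given as percent of atRA-stimulated cells. Data: 2–3 experiments, triplicate.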

Experiment [4] has as its target T3, Retinoic acid receptor RXR-alpha (Homo sapiens) (UniProt P19793).
T3 sequence (whole entry): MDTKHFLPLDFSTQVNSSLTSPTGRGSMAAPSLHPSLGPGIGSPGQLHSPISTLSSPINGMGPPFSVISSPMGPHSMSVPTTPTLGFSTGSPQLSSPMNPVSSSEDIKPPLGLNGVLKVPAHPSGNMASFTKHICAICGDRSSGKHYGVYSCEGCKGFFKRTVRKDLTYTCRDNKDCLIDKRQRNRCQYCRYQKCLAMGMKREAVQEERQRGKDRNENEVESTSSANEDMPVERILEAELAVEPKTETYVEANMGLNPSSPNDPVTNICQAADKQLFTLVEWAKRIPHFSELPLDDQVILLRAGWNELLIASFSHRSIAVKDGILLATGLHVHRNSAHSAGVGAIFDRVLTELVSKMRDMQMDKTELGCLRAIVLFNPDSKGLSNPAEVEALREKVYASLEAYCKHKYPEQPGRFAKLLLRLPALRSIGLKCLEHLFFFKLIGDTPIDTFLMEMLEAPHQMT
Nature of the experiment: Antagonist activity at recombinant GST-tagged RXRalpha LBD (unknown origin) assessed as inhibition of CD3254-induced fluorescein labeled D22 coactivator recruitment at 8 uM after 4 hrs by TR-FRET assay. Put shortly: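 GST-RXRα LBD (5 nM) was incubated at room temperature with 150 nM fluorescein-D22 peptide in pH 7.4 Hepes binding buffer containing DTT, with a suboptimal concentration of CD3254 plus test ligand (≤1% DMSO). Terbium anti-GST antibody (2 nM) was the donor. The 520/495 nm TR-FRET ratio was read after 4 h and expressed as Delta F% versus controls lacking GST-RXRα.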
For orientation: In TR-FRET formats the signal depends on donor and acceptor labels being close together.

Experiment [5] can be described thus: Cytotoxicity against human Jurkat T cells assessed as cell viability at 4 uM after 24 hrs by CellTiter-Glo assay relative to control. The experiment is classed as functional. The settings on record: read-out: Activity. Put shortly: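 Jurkat cells in 0.5% FBS RPMI were exposed to 4 µM compound or 0.1% DMSO for 24 h. Viability was read as ATP by CellTiter-Glo luminescence and expressed as percent of solvent control; below 60% counted as cell killing. Data: three experiments, triplicate.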
A general note: ATP-based viability assays read luminescence as a measure of living cells.

Experiment [6] addresses T4, Inhibitor of nuclear factor kappa-B kinase subunit alpha (Homo sapiens) (UniProt O15111).
T4 sequence (whole entry): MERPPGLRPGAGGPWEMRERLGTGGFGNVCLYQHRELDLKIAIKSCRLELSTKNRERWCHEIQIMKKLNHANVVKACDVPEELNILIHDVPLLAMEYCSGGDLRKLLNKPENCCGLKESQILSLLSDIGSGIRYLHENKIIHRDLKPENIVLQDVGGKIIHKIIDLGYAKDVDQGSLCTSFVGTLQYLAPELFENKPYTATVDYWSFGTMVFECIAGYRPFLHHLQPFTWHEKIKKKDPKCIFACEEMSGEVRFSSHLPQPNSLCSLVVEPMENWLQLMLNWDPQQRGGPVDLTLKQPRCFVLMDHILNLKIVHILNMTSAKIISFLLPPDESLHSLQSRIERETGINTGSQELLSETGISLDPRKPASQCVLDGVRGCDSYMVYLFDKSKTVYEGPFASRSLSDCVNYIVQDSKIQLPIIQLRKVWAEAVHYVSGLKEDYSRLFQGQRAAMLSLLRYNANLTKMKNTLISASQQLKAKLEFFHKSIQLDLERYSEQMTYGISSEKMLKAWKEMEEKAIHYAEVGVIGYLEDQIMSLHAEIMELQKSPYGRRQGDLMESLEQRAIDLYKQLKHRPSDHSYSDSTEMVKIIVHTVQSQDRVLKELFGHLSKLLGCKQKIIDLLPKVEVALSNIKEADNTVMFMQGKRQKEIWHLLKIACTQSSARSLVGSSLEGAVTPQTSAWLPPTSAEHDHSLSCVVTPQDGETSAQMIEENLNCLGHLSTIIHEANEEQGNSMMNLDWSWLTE
Nature of the experiment: Inhibition of recombinant IKKalpha (unknown origin) using ulight-IkappaomegaBalpha as substrate at 20 uM after 2 hrs by LANCE ultra TR-FRET assay relative to control. Put shortly: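 Recombinant IKKα (4 nM), IKKβ (1 nM) or IKKε (2 nM) in 50 mM Hepes pH 7.4, 10 mM MgCl2, 1 mM EGTA, 2 mM DTT, 0.01% Tween-20. Substrate was 50 nM ULight-IκBα (IKKα/β) or ULight-rpS6 (IKKε); ATP was 1.25 µM (α/β) or 5 µM (ε). Compound was tested at 20 µM. Incubation was 1 h (IKKβ) or 2 h (IKKα/ε) at room temperature, stopped with 20 mM EDTA plus 2 nM Eu-anti-phospho antibody, then TR-FRET 665/615 nm. Results are percent inhibition versus solvent; 3–4 experiments, triplicate.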

Experiment [7] concerns the target T5, Inhibitor of nuclear factor kappa-B kinase subunit epsilon (Homo sapiens) (UniProt Q14164).
T5 sequence (whole entry): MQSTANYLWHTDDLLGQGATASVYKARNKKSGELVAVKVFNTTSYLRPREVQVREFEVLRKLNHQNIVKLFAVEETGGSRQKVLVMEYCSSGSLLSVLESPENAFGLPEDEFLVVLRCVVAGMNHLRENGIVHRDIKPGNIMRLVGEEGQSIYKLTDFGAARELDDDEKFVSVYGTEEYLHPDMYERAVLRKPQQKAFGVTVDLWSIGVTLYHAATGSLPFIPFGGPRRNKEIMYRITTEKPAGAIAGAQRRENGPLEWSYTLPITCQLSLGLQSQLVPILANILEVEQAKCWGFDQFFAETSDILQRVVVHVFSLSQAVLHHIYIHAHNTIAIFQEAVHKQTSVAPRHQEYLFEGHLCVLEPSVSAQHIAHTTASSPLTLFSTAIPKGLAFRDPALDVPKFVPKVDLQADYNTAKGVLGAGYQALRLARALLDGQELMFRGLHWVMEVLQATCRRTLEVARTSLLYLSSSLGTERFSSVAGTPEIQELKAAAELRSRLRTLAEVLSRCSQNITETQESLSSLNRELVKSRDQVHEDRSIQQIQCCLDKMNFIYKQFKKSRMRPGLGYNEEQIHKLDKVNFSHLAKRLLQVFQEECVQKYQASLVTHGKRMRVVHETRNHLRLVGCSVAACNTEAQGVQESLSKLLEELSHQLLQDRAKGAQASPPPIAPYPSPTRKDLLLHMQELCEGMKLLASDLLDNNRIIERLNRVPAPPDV
Description: Inhibition of recombinant IKKepsilon (unknown origin) using ulight-rpS6 as substrate at 20 uM after 2 hrs by LANCE ultra TR-FRET assay relative to control.

The target in experiment [8] is T6, Inhibitor of nuclear factor kappa-B kinase subunit beta (Homo sapiens) (UniProt O14920).
T6 sequence (whole entry): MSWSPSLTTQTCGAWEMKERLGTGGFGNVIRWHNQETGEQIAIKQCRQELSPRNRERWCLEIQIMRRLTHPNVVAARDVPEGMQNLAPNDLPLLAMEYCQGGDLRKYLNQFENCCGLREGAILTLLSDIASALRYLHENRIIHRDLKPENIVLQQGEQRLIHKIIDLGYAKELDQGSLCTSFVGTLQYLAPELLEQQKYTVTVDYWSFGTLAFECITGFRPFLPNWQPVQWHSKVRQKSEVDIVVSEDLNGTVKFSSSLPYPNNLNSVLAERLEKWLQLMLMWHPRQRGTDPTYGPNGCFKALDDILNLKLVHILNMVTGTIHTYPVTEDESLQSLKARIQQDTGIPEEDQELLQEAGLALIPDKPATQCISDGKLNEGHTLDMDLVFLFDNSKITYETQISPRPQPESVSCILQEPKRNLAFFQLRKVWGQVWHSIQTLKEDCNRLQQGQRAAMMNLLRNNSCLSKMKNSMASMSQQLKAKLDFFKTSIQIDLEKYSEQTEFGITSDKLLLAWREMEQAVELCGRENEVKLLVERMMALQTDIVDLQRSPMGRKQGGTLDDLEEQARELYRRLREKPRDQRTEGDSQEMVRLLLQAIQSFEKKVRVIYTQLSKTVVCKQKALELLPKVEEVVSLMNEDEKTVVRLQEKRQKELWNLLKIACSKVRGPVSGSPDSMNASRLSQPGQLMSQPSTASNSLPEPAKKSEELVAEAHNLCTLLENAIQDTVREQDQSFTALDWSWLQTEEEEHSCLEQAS
Description: Inhibition of recombinant IKKbeta (unknown origin) using ulight-IkappaomegaBalpha as substrate at 20 uM after 1 hr by LANCE ultra TR-FRET assay relative to control.

A further experiment concerns Jurkat. Nature of the experiment: Induction of apoptosis in human Jurkat cells assessed as activation of DEVDase at 5 uM after 4 hrs by fluorometric assay relative to control. Type of experiment: functional. Put shortly:
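Jurkat cells (20,000/well, 0.5% FBS RPMI) were treated 4 h with 5 µM compound and lysed 15 min in PIPES pH 7 buffer with NP-40, cytochalasin B and protease inhibitors. An equal volume of 2× caspase buffer containing 100 µM Ac-DEVD-AFC was added. AFC fluorescence (ex 390/em 510 nm) was read every 2 min for 1 h at 37 °C; the linear slope was taken as activity, expressed as fold over DMSO control. Data: 2 experiments, triplicate.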

For experiment [9], the target named is T7, Inhibitor of nuclear factor kappa-B kinase subunit beta (Homo sapiens, UniProt O14920).
T7 sequence (O14920 whole entry): T6 sequence (whole entry)
Description: Inhibition of recombinant IKKbeta (unknown origin) using ulight-IkappaomegaBalpha as substrate after 1 hr by LANCE ultra TR-FRET assay.

Experiment [10] is described as follows: Cytotoxicity against human Jurkat T cells assessed as cell viability after 24 hrs by CellTiter-Glo assay. The experiment is classed as functional, cell-based. Put shortly:
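Jurkat cells were seeded the day before treatment in RPMI with 0.5% FBS (10,000 cells/well). They were treated in triplicate across an 8-point dose series starting at 10 µM, with DMSO ≤0.1% as solvent control. ATP was measured by CellTiter-Glo luminescence after 24 h; a time-0 reading separated cytostatic from cytotoxic effects. IC50 was fitted from the curve.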

`CC1(C)CC=C(C#Cc2ccccc2)c2cc(/C=C/c3ccc(C(=O)O)cc3)ccc21`: the fold change (FC) in [1] is 1.3. The same molecule displayed an IC50 in experiment [2] of 0.114 µM. For the same molecule, the Activity in experiment [3] is 7.1%.

On to `CCCCCOc1cc2c(cc1-c1cc(/C=C/C(=O)O)ccc1O)C(C)(C)CCC2(C)C`, for which the inhibition in experiment [4] is 25%.

With `CC(=O)NCCCOc1cc(/C=C/C(=O)O)ccc1-c1ccc(O)c(C23CC4CC(CC(C4)C2)C3)c1`, the viability at 4 µM in [5] was found to be 42.7%. Moreover, the inhibition in experiment [6] was 5%; in [7] it was 14.4%; in experiment [8], 0%. Further, the “fold change (FC)” value in the experiment with Jurkat is reported as 6.1.

Regarding `COCCOCOc1ccc(C(=O)/C=C/c2ccc(C(=O)O)cc2)cc1C12CC3CC(CC(C3)C1)C2`, in experiment [5], the viability at 4 µM was found to be 28.5%. In addition, the IC50 in experiment [9] came out at 11.8 µM; in experiment [10] it was 3.33 µM. Besides, the inhibition was 56.3% in experiment [6], 15.8% in experiment [7] and 43.9% in experiment [8]. The “fold change (FC)” value in the experiment with Jurkat is 20.7.

For `O=C(O)/C=C/c1ccc(-c2ccc(O)c(C34CC5CC(CC(C5)C3)C4)c2)c(Cl)c1`, the viability at 4 µM in experiment [5] worked out at 6.6%. Moreover, the inhibition in experiment [6] was determined as 41.3%; in experiment [7] it was 24.1%; in [8], 40.6%. In addition, in the experiment with Jurkat, the “fold change (FC)” value was determined as 74.3.
